Test results taken from ChEMBL document CHEMBL3046167, “Activity of meadowfoam (Limnanthes alba) seed meal glucolimnanthin degradation products against soilborne pathogens” (J Agric Food Chem, 2012).
Values after ≈ are worked out from the molar mass of the structure shown. Active and inactive are the calls of the source. No cut-off for these calls is given here.

Experiments:
[1] = tested on: Globisporangium irregulare; test: Antiparasitic activity against Pythium irregulare assessed as culture diameter at 0.3 mg/ml after 24 hr; format: functional
Method in brief: (§1)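 P. irregulare: 3-mm agar plugs from 1-week cultures (20 °C, dark) were placed in wells with water plus test solution in DMSO (final 2% DMSO). Exposure was 24 h at 25 °C in the dark. Plugs were then rinsed, blotted and placed on PDA with 250 mg/L ampicillin. Colony diameter was measured after 48 h at 20 °C, excluding dead plugs, and expressed as % of the water control. EC50 was derived by regression. Eight wells per concentration.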

[2] = tested on: Globisporangium irregulare; test: Antiparasitic activity against Pythium irregulare assessed as culture diameter at <= 0.3 mg/ml after 24 hr; format: functional, organism-based; method in brief: as §1
[3] = tested on: Globisporangium irregulare; test: Antiparasitic activity against Pythium irregulare assessed as culture diameter after 24 hr; format: functional, organism-based; method in brief: as §1
[4] = tested on: Globisporangium irregulare; test: Antiparasitic activity against Pythium irregulare assessed as culture diameter at 0.75 mg/ml after 24 hr; format: functional; method in brief: as §1
[5] = tested on: Globisporangium irregulare; test: Antiparasitic activity against Pythium irregulare assessed as culture diameter at 0.5 mg/ml after 24 hr; format: functional; method in brief: as §1
Meloidogyne hapla [6] = test: Antiparasitic activity against Meloidogyne hapla J2 assessed as larvicidal activity after 24 hr; format: functional, organism-based; conditions: J2, 24 h
Method in brief: (§2)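 M. hapla J2 (tomato-cultured isolate) in 96-well plates, 40–60 J2 per well in water with test solution in DMSO (final DMSO 2% v/v). Incubated covered in the dark at 25 °C for 24 h, then mortality scored visually. Compounds were then removed and replaced with water, and mortality was rescored after another 24 h. EC50 was taken from dose-response regression. Eight wells per concentration; experiments were run at least twice.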

Meloidogyne hapla [7] = test: Antiparasitic activity against Meloidogyne hapla J2 assessed as larvicidal activity for 24 hr measured after replacement with water; format: functional, organism-based; conditions: J2, 24 h; method in brief: as §2
[8] = tested on: Globisporangium irregulare; test: Antiparasitic activity against Pythium irregulare assessed as culture diameter at 0.05 mg/ml after 24 hr; format: functional; method in brief: as §1
[9] = tested on: Globisporangium irregulare; test: Antiparasitic activity against Pythium irregulare assessed as culture diameter at 0.15 mg/ml after 24 hr; format: functional; method in brief: as §1
Verticillium dahliae [10] = test: Antiparasitic activity against Verticillium dahliae assessed as culture diameter at 0.005 mg/ml after 24 hr; format: functional
Method in brief: (§3)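 V. dahliae: 3-mm plugs from 3-week cultures (20 °C, dark) were exposed for 24 h at 25 °C in wells of water with 2% DMSO and test compound. Plugs were then rinsed, blotted and plated on PDA with 250 mg/L ampicillin. Diameter was measured after 1 week at 20 °C, excluding non-growing plugs, and expressed as % of the water control. Eight wells per concentration.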

Verticillium dahliae [11] = test: Antiparasitic activity against Verticillium dahliae assessed as culture diameter at 0.1 mg/ml after 24 hr; format: functional; method in brief: as §3
Verticillium dahliae [12] = test: Antiparasitic activity against Verticillium dahliae assessed as culture diameter at 0.01 mg/ml after 24 hr; format: functional; method in brief: as §3
Verticillium dahliae [13] = test: Antiparasitic activity against Verticillium dahliae assessed as culture diameter at 0.05 mg/ml after 24 hr; format: functional; method in brief: as §3
[14] = tested on: Globisporangium irregulare; test: Antiparasitic activity against Pythium irregulare assessed as culture diameter at 0.1 mg/ml after 24 hr; format: functional; method in brief: as §1
Verticillium dahliae [15] = test: Antiparasitic activity against Verticillium dahliae assessed as culture diameter at 0.001 mg/ml after 24 hr; format: functional; method in brief: as §3
Verticillium dahliae [16] = test: Antiparasitic activity against Verticillium dahliae assessed as culture diameter after 24 hr; format: functional, organism-based; method in brief: as §3
[17] = tested on: Globisporangium irregulare; test: Antiparasitic activity against Pythium irregulare assessed as culture morality after 24 hr; format: functional, organism-based
Method in brief: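 P. irregulare plugs were exposed in wells to compounds in 2% DMSO for 24 h at 25 °C, then rinsed and plated on ampicillin-amended PDA. Plugs failing to grow were counted as dead, giving percentage mortality per treatment. EC50 was estimated from dose-response regression. Eight replicate wells per concentration; experiments were run at least twice.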

[18] = tested on: Globisporangium irregulare; test: Antiparasitic activity against Pythium irregulare assessed as culture diameter at 0.075 mg/ml after 24 hr; format: functional; method in brief: as §1
Verticillium dahliae [19] = test: Antiparasitic activity against Verticillium dahliae assessed as culture diameter at 0.08 mg/ml after 24 hr; format: functional; method in brief: as §3
Verticillium dahliae [20] = test: Antiparasitic activity against Verticillium dahliae assessed as culture diameter at 0.2 mg/ml after 24 hr; format: functional; method in brief: as §3
[21] = tested on: Globisporangium irregulare; test: Antiparasitic activity against Pythium irregulare assessed as culture diameter at 0.025 mg/ml after 24 hr; format: functional; method in brief: as §1
[22] = tested on: Globisporangium irregulare; test: Antiparasitic activity against Pythium irregulare assessed as culture diameter at 0.2 mg/ml after 24 hr; format: functional; method in brief: as §1
Verticillium dahliae [23] = test: Antiparasitic activity against Verticillium dahliae assessed as culture diameter at 0.03 mg/ml after 24 hr; format: functional; method in brief: as §3
Verticillium dahliae [24] = test: Antiparasitic activity against Verticillium dahliae assessed as culture diameter at 0.02 mg/ml after 24 hr; format: functional; method in brief: as §3

In the case of `COc1cccc(CC(N)=S)c1`, the mortality at 300 µg/mL [1] was 0%, the Activity [2] was “inactive” and the EC50 [3] was 750 µg/mL (≈ 4140 µM). For the same molecule, the mortality at 750 µg/mL [4] was 0%, the mortality at 500 µg/mL [5] was 0% and the EC50 (Meloidogyne hapla [6]) was 245 µg/mL (≈ 1350 µM). The EC50 (Meloidogyne hapla [7]) was 584 µg/mL (≈ 3220 µM), the mortality at 50 µg/mL [8] was 0% and the mortality at 150 µg/mL [9] was 0%.

Molecule `COc1cccc(CN=C=S)c1` [3-METHOXYBENXYL ISOTHIOCYANATE] has a mortality at 5 µg/mL (Verticillium dahliae [10]) of 0%, a mortality at 100 µg/mL (Verticillium dahliae [11]) of 50% and a mortality at 10 µg/mL (Verticillium dahliae [12]) of 0%. For the same molecule, the mortality at 50 µg/mL (Verticillium dahliae [13]) was 19%, the mortality at 100 µg/mL [14] was 63% and the mortality at 1 µg/mL (Verticillium dahliae [15]) was 0%. For the same molecule, the EC50 (Verticillium dahliae [16]) was 100 µg/mL (≈ 558 µM), the EC50 [17] was 50 µg/mL (≈ 279 µM) and the EC50 (Meloidogyne hapla [6]) was 2 µg/mL (≈ 11.2 µM). The mortality at 75 µg/mL [18] was 56%, the mortality at 80 µg/mL (Verticillium dahliae [19]) was 7% and the mortality at 200 µg/mL (Verticillium dahliae [20]) was 69%. It also gave a mortality at 25 µg/mL [21] of 0%, a mortality at 200 µg/mL [22] of 88% and an EC50 (Meloidogyne hapla [7]) of 3 µg/mL (≈ 16.7 µM). For the same molecule, the mortality at 30 µg/mL (Verticillium dahliae [23]) was 0%, the mortality at 50 µg/mL [8] was 54% and the mortality at 20 µg/mL (Verticillium dahliae [24]) was 0%. It also gave a mortality at 150 µg/mL [9] of 88%.
